Experimental data from ChEMBL document CHEMBL3739406, “Trisubstituted Thieno[3,2-b]pyrrole 5-Carboxamides as Potent Inhibitors of Alphaviruses” (J Med Chem, 2015).

Tested on: Chikungunya virus
Test: Antiviral activity against wild type Chikungunya virus IMT infected in HEK293T cells assessed as inhibition of infectivity measured at 24 hrs postinfection by FITC/DAPI staining based array scan VTI HCS reader analysis
Assay type: functional, cell-based
Conditions: HEK-293T

In order of rising EC50:
1. CCCNC(=O)C1CCN(C(=O)c2cc3sc(-c4ccccc4)cc3n2Cc2ccc(OC)cc2)CC1  3.08 µM
2. CCCNC(=O)C1CCN(C(=O)c2cc3sc(C)cc3n2Cc2ccc(OC)cc2)CC1  3.27 µM
3. CCCNC(=O)C1CCN(C(=O)c2cc3sc(CNC(C)c4ccccc4)cc3n2Cc2ccc(OC)cc2)CC1 (configuration not stated)  13.5 µM

For `CCCNC(=O)C1CCN(C(=O)c2cc3sc(CNC(C)c4ccccc4)cc3n2Cc2ccc(OC)cc2)CC1` (configuration not stated), the inhibition was “Dose-dependent effect”.
For `CCCNC(=O)C1CCN(C(=O)c2cc3sc(-c4ccccc4)cc3n2Cc2ccc(OC)cc2)CC1`, the inhibition was “Dose-dependent effect”.
In the case of `CCCNC(=O)C1CCN(C(=O)c2cc3sc(C)cc3n2Cc2ccc(OC)cc2)CC1`, the inhibition is reported as “Dose-dependent effect”.

Tested on: not listed separately
Test: Selectivity index, ratio of CC50 for HEK293T cells to EC50 for Chikungunya virus infected in HEK293T cells
Assay type: toxicity, cell-based, HEK-293T
Conditions: human, read-out: Ratio CC50/EC50

`COc1ccc(Cn2c(C(=O)N3CCN(Cc4ccccc4)CC3)cc3sccc32)cc1` and `COc1ccc(Cn2c(C(=O)N3CCN(Cc4ccccc4)CC3)cc3sc(-c4ccccc4)cc32)cc1` cannot be ordered by selectivity ratio: greater than 2.4 for the first, greater than 2.4 for the second.

`CCCNC(=O)C1CCN(C(=O)c2c(CO)c3sccc3n2Cc2ccc(OC)cc2)CC1` and `CCCNCc1c(C(=O)N2CCC(C(=O)NCCC)CC2)n(Cc2ccc(OC)cc2)c2ccsc12` cannot be ordered by selectivity ratio: greater than 2.1 for the first, greater than 3.6 for the second.

Compared with `CCCNC(=O)C1CCN(C(=O)c2cc3sc(CNC(C)c4ccccc4)cc3n2Cc2ccc(OC)cc2)CC1` (configuration not stated), `CCCNC(=O)C1CCN(C(=O)c2cc3sc(-c4ccccc4)cc3n2Cc2ccc(OC)cc2)CC1` is higher in selectivity ratio: 4 for the first, greater than 26 for the second.

`CCN(CC)C(=O)c1cc2sccc2n1Cc1ccc(OC)cc1` and `COc1ccc(Cn2c(C(=O)N3CCCC3)cc3sccc32)cc1` cannot be ordered by selectivity ratio: greater than 2 for the first, greater than 2.8 for the second.

`CCCNCc1cc2c(cc(C(=O)N3CCC(C(=O)NCCC)CC3)n2Cc2ccc(OC)cc2)s1` and `CCCNC(=O)C1CCN(C(=O)c2cc3sc(C)cc3n2Cc2ccc(OC)cc2)CC1` cannot be ordered by selectivity ratio: greater than 2.5 for the first, 10 for the second.

`COc1ccc(Cn2c(C(=O)N3CCC(C(N)=O)CC3)cc3sccc32)cc1` and `CCOC(=O)C1CCN(C(=O)c2cc3sccc3n2Cc2ccc(OC)cc2)CC1` cannot be ordered by selectivity ratio: greater than 1.4 for the first, 3 for the second.

`COc1ccc(Cn2c(C(=O)N3CCC(C(=O)NCc4cccc(Br)c4)CC3)cc3sccc32)cc1` and `COc1ccc(Cn2c(C(=O)N3CCC(C(=O)NCCc4ccccc4)CC3)cc3sccc32)cc1` cannot be ordered by selectivity ratio: greater than 9.2 for the first, greater than 9 for the second.

`COc1ccc(Cn2c(C(=O)N3CCN(Cc4ccccc4)CC3)c(CNC(C)c3ccccc3)c3sccc32)cc1` (configuration not stated) and `CCCNC(=O)C1CCN(C(=O)c2c(CNCc3ccccc3)c3sccc3n2Cc2ccc(OC)cc2)CC1` cannot be ordered by selectivity ratio: greater than 4.3 for the first, 5 for the second.

First: CCCCC(=O)C1CCN(C(=O)c2cc3sccc3n2Cc2ccc(OC)cc2)CC1
Second: COc1ccc(Cn2c(C(=O)N3CCC(C(=O)NCC4CC4)CC3)cc3sccc32)cc1
The selectivity ratio of the first is higher: 2.9 for the first, 2.4 for the second.

Work on `CCCNC(=O)C1CCN(C(=O)c2cc3sc(C(C)=O)cc3n2Cc2ccc(OC)cc2)CC1` yielded a selectivity ratio greater than 4.8.

Tested on: not listed separately
Test: Cytotoxicity against HEK293T cells assessed as reduction in cell viability after 24 hrs by cell titer-glo luminescent cell viability assay
Assay type: cell-based, HEK-293T
Conditions: human
Outline: (§1)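 HEK 293T cells, 3 × 10⁴/well, seeded overnight, then exposed 24 h to compound (0.01–100 μM, triplicate) in DMEM pH 6.8 with 10% FBS. Viability read by CellTiter-Glo luminescence. Normalized to untreated (100%) and medium blank (0%); CC50 by five-parameter curve fit.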

`COc1ccc(Cn2c(C(=O)N3CCN(Cc4ccccc4)CC3)cc3sccc32)cc1` and `COc1ccc(Cn2c(C(=O)N3CCN(Cc4ccccc4)CC3)cc3sc(-c4ccccc4)cc32)cc1` cannot be ordered by CC50 at 24 h: greater than 100 µM for the first, greater than 100 µM for the second.

`CCCNC(=O)C1CCN(C(=O)c2c(CO)c3sccc3n2Cc2ccc(OC)cc2)CC1` and `CCCNCc1c(C(=O)N2CCC(C(=O)NCCC)CC2)n(Cc2ccc(OC)cc2)c2ccsc12` cannot be ordered by CC50 at 24 h: greater than 100 µM for the first, greater than 100 µM for the second.

Going from `CCCNC(=O)C1CCN(C(=O)c2cc3sc(CNC(C)c4ccccc4)cc3n2Cc2ccc(OC)cc2)CC1` (configuration not stated) to `CCCNC(=O)C1CCN(C(=O)c2cc3sc(-c4ccccc4)cc3n2Cc2ccc(OC)cc2)CC1`, the CC50 at 24 h rises from 33.9 µM to greater than 100 µM.

`CCN(CC)C(=O)c1cc2sccc2n1Cc1ccc(OC)cc1` and `COc1ccc(Cn2c(C(=O)N3CCCC3)cc3sccc32)cc1` cannot be ordered by CC50 at 24 h: greater than 100 µM for the first, greater than 100 µM for the second.

Compared with `CCCNCc1cc2c(cc(C(=O)N3CCC(C(=O)NCCC)CC3)n2Cc2ccc(OC)cc2)s1`, `CCCNC(=O)C1CCN(C(=O)c2cc3sc(C)cc3n2Cc2ccc(OC)cc2)CC1` is lower in CC50 at 24 h: greater than 100 µM for the first, 36.3 µM for the second.

Going from `COc1ccc(Cn2c(C(=O)N3CCC(C(N)=O)CC3)cc3sccc32)cc1` to `CCOC(=O)C1CCN(C(=O)c2cc3sccc3n2Cc2ccc(OC)cc2)CC1`, the CC50 at 24 h falls from greater than 100 µM to 39 µM.

`COc1ccc(Cn2c(C(=O)N3CCC(C(=O)NCc4cccc(Br)c4)CC3)cc3sccc32)cc1` and `COc1ccc(Cn2c(C(=O)N3CCC(C(=O)NCCc4ccccc4)CC3)cc3sccc32)cc1` cannot be ordered by CC50 at 24 h: greater than 100 µM for the first, greater than 100 µM for the second.

First: COc1ccc(Cn2c(C(=O)N3CCN(Cc4ccccc4)CC3)c(CNC(C)c3ccccc3)c3sccc32)cc1 (configuration not stated)
Second: CCCNC(=O)C1CCN(C(=O)c2c(CNCc3ccccc3)c3sccc3n2Cc2ccc(OC)cc2)CC1
The CC50 at 24 h of the first is higher: greater than 100 µM for the first, 77.6 µM for the second.

Compared with `CCCCC(=O)C1CCN(C(=O)c2cc3sccc3n2Cc2ccc(OC)cc2)CC1`, `COc1ccc(Cn2c(C(=O)N3CCC(C(=O)NCC4CC4)CC3)cc3sccc32)cc1` is 1.6-fold lower in CC50 at 24 h: 38.9 µM for the first, 24.6 µM for the second.

In the case of `CCCNC(=O)C1CCN(C(=O)c2cc3sc(C(C)=O)cc3n2Cc2ccc(OC)cc2)CC1`, the CC50 at 24 h is reported as greater than 100 µM.

Tested on: Chikungunya virus
Test: Antiviral activity against Chikungunya virus infected in HEK293T cells assessed as reduction of infectivity measured at 24 hrs postinfection by gaussia luciferase reporter gene assay
Assay type: functional, cell-based
Conditions: HEK-293T

In order of rising EC50:
1. CCCNC(=O)C1CCN(C(=O)c2cc3sc(C)cc3n2Cc2ccc(OC)cc2)CC1  3.6 µM
2. CCCNC(=O)C1CCN(C(=O)c2cc3sc(-c4ccccc4)cc3n2Cc2ccc(OC)cc2)CC1  3.85 µM
3. CCCNC(=O)C1CCN(C(=O)c2cc3sc(CNC(C)c4ccccc4)cc3n2Cc2ccc(OC)cc2)CC1 (configuration not stated)  8.44 µM
4. COc1ccc(Cn2c(C(=O)N3CCC(C(=O)NCC4CC4)CC3)cc3sccc32)cc1  10.4 µM
5. COc1ccc(Cn2c(C(=O)N3CCC(C(=O)NCc4cccc(Br)c4)CC3)cc3sccc32)cc1  10.9 µM
6. COc1ccc(Cn2c(C(=O)N3CCC(C(=O)NCCc4ccccc4)CC3)cc3sccc32)cc1  11.1 µM
7. CCOC(=O)C1CCN(C(=O)c2cc3sccc3n2Cc2ccc(OC)cc2)CC1  13.1 µM
8. CCCCC(=O)C1CCN(C(=O)c2cc3sccc3n2Cc2ccc(OC)cc2)CC1  13.3 µM
9. CCCNC(=O)C1CCN(C(=O)c2c(CNCc3ccccc3)c3sccc3n2Cc2ccc(OC)cc2)CC1  15.4 µM
10. CCCNC(=O)C1CCN(C(=O)c2cc3sc(C(C)=O)cc3n2Cc2ccc(OC)cc2)CC1  20.9 µM
11. COc1ccc(Cn2c(C(=O)N3CCN(Cc4ccccc4)CC3)c(CNC(C)c3ccccc3)c3sccc32)cc1 (configuration not stated)  23 µM
12. CCCNCc1c(C(=O)N2CCC(C(=O)NCCC)CC2)n(Cc2ccc(OC)cc2)c2ccsc12  27.7 µM
13. COc1ccc(Cn2c(C(=O)N3CCCC3)cc3sccc32)cc1  35.4 µM
14. CCCNCc1cc2c(cc(C(=O)N3CCC(C(=O)NCCC)CC3)n2Cc2ccc(OC)cc2)s1  40 µM
15. COc1ccc(Cn2c(C(=O)N3CCN(Cc4ccccc4)CC3)cc3sccc32)cc1  41.7 µM
16. COc1ccc(Cn2c(C(=O)N3CCN(Cc4ccccc4)CC3)cc3sc(-c4ccccc4)cc32)cc1  42.4 µM
17. CCCNC(=O)C1CCN(C(=O)c2c(CO)c3sccc3n2Cc2ccc(OC)cc2)CC1  47.6 µM
18. CCN(CC)C(=O)c1cc2sccc2n1Cc1ccc(OC)cc1  49.6 µM
19. COc1ccc(Cn2c(C(=O)N3CCC(C(N)=O)CC3)cc3sccc32)cc1  70.9 µM

Tested on: not listed separately
Test: Cytotoxicity against HEK293T cells assessed as cell viability at antiviral EC50 after 24 hrs by cell titer-glo luminescent cell viability assay
Assay type: cell-based, HEK-293T
Conditions: human, read-out: Activity
Outline: as §1

`COc1ccc(Cn2c(C(=O)N3CCN(Cc4ccccc4)CC3)cc3sccc32)cc1` and `COc1ccc(Cn2c(C(=O)N3CCN(Cc4ccccc4)CC3)cc3sc(-c4ccccc4)cc32)cc1` cannot be ordered by viability at 24 h: greater than 80% for the first, greater than 80% for the second.

`CCCNC(=O)C1CCN(C(=O)c2c(CO)c3sccc3n2Cc2ccc(OC)cc2)CC1` and `CCCNCc1c(C(=O)N2CCC(C(=O)NCCC)CC2)n(Cc2ccc(OC)cc2)c2ccsc12` cannot be ordered by viability at 24 h: greater than 80% for the first, greater than 80% for the second.

`CCCNC(=O)C1CCN(C(=O)c2cc3sc(CNC(C)c4ccccc4)cc3n2Cc2ccc(OC)cc2)CC1` (configuration not stated) and `CCCNC(=O)C1CCN(C(=O)c2cc3sc(-c4ccccc4)cc3n2Cc2ccc(OC)cc2)CC1` cannot be ordered by viability at 24 h: greater than 80% for the first, greater than 80% for the second.

`CCN(CC)C(=O)c1cc2sccc2n1Cc1ccc(OC)cc1` and `COc1ccc(Cn2c(C(=O)N3CCCC3)cc3sccc32)cc1` cannot be ordered by viability at 24 h: greater than 80% for the first, greater than 80% for the second.

`CCCNCc1cc2c(cc(C(=O)N3CCC(C(=O)NCCC)CC3)n2Cc2ccc(OC)cc2)s1` and `CCCNC(=O)C1CCN(C(=O)c2cc3sc(C)cc3n2Cc2ccc(OC)cc2)CC1` cannot be ordered by viability at 24 h: greater than 80% for the first, greater than 80% for the second.

`COc1ccc(Cn2c(C(=O)N3CCC(C(N)=O)CC3)cc3sccc32)cc1` and `CCOC(=O)C1CCN(C(=O)c2cc3sccc3n2Cc2ccc(OC)cc2)CC1` cannot be ordered by viability at 24 h: greater than 80% for the first, greater than 80% for the second.

`COc1ccc(Cn2c(C(=O)N3CCC(C(=O)NCc4cccc(Br)c4)CC3)cc3sccc32)cc1` and `COc1ccc(Cn2c(C(=O)N3CCC(C(=O)NCCc4ccccc4)CC3)cc3sccc32)cc1` cannot be ordered by viability at 24 h: greater than 80% for the first, greater than 80% for the second.

`COc1ccc(Cn2c(C(=O)N3CCN(Cc4ccccc4)CC3)c(CNC(C)c3ccccc3)c3sccc32)cc1` (configuration not stated) and `CCCNC(=O)C1CCN(C(=O)c2c(CNCc3ccccc3)c3sccc3n2Cc2ccc(OC)cc2)CC1` cannot be ordered by viability at 24 h: greater than 80% for the first, greater than 80% for the second.

`CCCCC(=O)C1CCN(C(=O)c2cc3sccc3n2Cc2ccc(OC)cc2)CC1` and `COc1ccc(Cn2c(C(=O)N3CCC(C(=O)NCC4CC4)CC3)cc3sccc32)cc1` cannot be ordered by viability at 24 h: greater than 80% for the first, greater than 80% for the second.

For `CCCNC(=O)C1CCN(C(=O)c2cc3sc(C(C)=O)cc3n2Cc2ccc(OC)cc2)CC1`, the viability at 24 h was greater than 80%.
